Measurements as given in ChEMBL document CHEMBL1122379, “Design of anticandidal agents: synthesis and biological properties of analogues of polyoxin L” (J Med Chem, 1983).

Key:
Candida albicans [1] = test: Minimum effective concentration is the lowest concentration at which some (5%) morphologically abnormal cells were observed under microscopic examination.; type: functional; details: read-out: MEC
How it was run: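 C. albicans H-317 (clinical isolate) grown at 37 °C in yeast nitrogen base with 0.5% isoleucine and 5.0% glucose, harvested at early log phase, washed. Twofold serial dilutions in yeast nitrogen base, 1×10^6 cells/mL per well, 48 h at 37 °C in humid chamber with slight agitation; wells examined microscopically for lowest concentration giving ~5% abnormal cells.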

Candida albicans [2] = test: (§1) Concentration at which 50% of the cells incubated, were not able to form colonies when replated.; type: functional
How it was run: (§2)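 C. albicans H-317 grown at 37 °C with stirring in yeast nitrogen base with 0.5% isoleucine and 5.0% glucose, harvested at early log phase. Cells were exposed at 1×10^6 cells/mL to twofold serial drug dilutions and incubated 48 h at 37 °C in a humid chamber. Wells were plated on potato dextrose agar for 2 days at 37 °C. Viability was taken as colonies versus hemocytometer counts.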

[3] = target: Chitin synthase 1 (Candida albicans) (UniProt P23316); test: Inhibitory activity against chitin synthetase from Candida albicans H-317; type: functional
Chitin synthase 1 (Candida albicans), sequence (P23316 whole entry, looked up): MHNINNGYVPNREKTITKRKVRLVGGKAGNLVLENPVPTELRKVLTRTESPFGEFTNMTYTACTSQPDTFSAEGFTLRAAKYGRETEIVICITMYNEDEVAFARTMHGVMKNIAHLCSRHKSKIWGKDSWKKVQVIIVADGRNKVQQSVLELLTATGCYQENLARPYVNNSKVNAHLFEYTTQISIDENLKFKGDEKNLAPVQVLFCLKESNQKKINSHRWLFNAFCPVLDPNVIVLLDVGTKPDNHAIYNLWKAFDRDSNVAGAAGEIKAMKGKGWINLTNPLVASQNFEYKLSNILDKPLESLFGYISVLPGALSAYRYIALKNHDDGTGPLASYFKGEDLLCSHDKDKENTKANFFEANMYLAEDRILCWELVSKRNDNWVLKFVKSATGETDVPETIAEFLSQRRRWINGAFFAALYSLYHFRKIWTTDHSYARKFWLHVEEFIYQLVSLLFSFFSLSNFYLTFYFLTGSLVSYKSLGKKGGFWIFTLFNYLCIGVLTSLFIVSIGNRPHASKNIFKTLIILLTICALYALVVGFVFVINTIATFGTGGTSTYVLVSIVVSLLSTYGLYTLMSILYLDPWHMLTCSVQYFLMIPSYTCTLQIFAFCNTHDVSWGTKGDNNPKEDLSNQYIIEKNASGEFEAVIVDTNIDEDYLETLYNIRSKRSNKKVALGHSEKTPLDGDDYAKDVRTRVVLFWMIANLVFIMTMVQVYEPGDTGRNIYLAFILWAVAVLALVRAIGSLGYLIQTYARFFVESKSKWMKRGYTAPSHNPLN
How it was run: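 Mixed membrane fraction of C. albicans H-317 (5.17 mg protein/mL stock), trypsin-activated 10 min at 37 °C with ATP in imidazole buffer pH 6.5; trypsin inhibitor, GlcNAc and UDP-[14C]GlcNAc then added with inhibitor at 10^-3 to 10^-6 M. Aliquots taken at 5–60 min, acid/ethanol-precipitated chitin filtered and scintillation-counted; ID50 = concentration giving half of initial velocity from dose-response curves.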

Candida albicans [4] = test: as §1; type: ADME, organism-based; details: read-out: Viability; how it was run: as §2

Structure (SMILES) | minimal effective concentration (Candida albicans [1]) [µM] | Viability (Candida albicans [2]) [mM] | ID50 [3] [µM] | LC50 (Candida albicans [4]) [µM]
NC(=O)OCC(O)C(O)C(N)C(=O)NC(C(=O)O)[C@H]1O[C@@H](n2cc(C(=O)O)c(=O)[nH]c2=O)[C@H](O)[C@@H]1O (some centres undefined) | 2 | 1 | 1.8 | 
NC(C(=O)O)[C@H]1O[C@@H](n2ccc(=O)[nH]c2=O)[C@H](O)[C@@H]1O (some centres undefined) | 8000 | >8 | > 100 | 
NC(Cc1ccc(O)cc1)C(=O)NC(C(=O)O)[C@H]1O[C@@H](n2ccc(=O)[nH]c2=O)[C@H](O)[C@@H]1O (some centres undefined) | 8000 |  | 4.9 | > 8000
NC(Cc1ccc(Oc2ccc(O)cc2)cc1)C(=O)NC(C(=O)O)[C@H]1O[C@@H](n2ccc(=O)[nH]c2=O)[C@H](O)[C@@H]1O (some centres undefined) | 2000 | 4 | 16 | 
N[C@@H](Cc1c[nH]c2ccccc12)C(=O)NC(C(=O)O)[C@H]1O[C@@H](n2ccc(=O)[nH]c2=O)[C@H](O)[C@@H]1O (some centres undefined) | 130 | >8 | 1.7 | 
NC(=O)NCCCC(N)C(=O)N[C@@H](C(=O)O)[C@H]1O[C@@H](n2ccc(=O)[nH]c2=O)[C@H](O)[C@@H]1O (some centres undefined) | 500 | >8 | 68 | 
CCCCC(N)C(=O)NC(C(=O)O)[C@H]1O[C@@H](n2ccc(=O)[nH]c2=O)[C@H](O)[C@@H]1O (some centres undefined) | 170 | 4 | 14 | 
NC(CCc1ccccc1)C(=O)NC(C(=O)O)[C@H]1O[C@@H](n2ccc(=O)[nH]c2=O)[C@H](O)[C@@H]1O (some centres undefined) | 60 | >8 | 3.8 | 
